Reference: ChEMBL document CHEMBL3745600, “2-Amino-thiophene derivatives present antileishmanial activity mediated by apoptosis and immunomodulation in vitro” (Eur J Med Chem, 2015)
≈ marks a conversion by molar mass, not a printed value. Calls of active or inactive are those of the source. The calls are words filed in the database; no cut-off is given here.

Tests used:
[1] = Cytotoxicity against Swiss mouse peritoneal macrophages after 24 hrs by MTT assay; type: cell-based, Peritoneal macrophage cell
In short: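 Macrophages were collected from Swiss mice 5 days after thioglycollate (3%) elicitation. About 1 x 10^6 cells per well were incubated in RPMI 1640 with 10% heat-inactivated FBS and compound for 24 h at 37°C, 5% CO₂. MTT was added for 4 h, followed by 10% SDS, and absorbance was read at 540 nm. CC50 was obtained by probit regression.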

[2] = Toxicity in human RBC assessed as induction of hemolytic activity after 1 hr by spectrometer analysis; type: cell-based, Erythrocyte; conditions: red blood cells (RBC)
In short: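 A 5% suspension of human erythrocytes in PBS was mixed 4:1 with serial compound dilutions and incubated 1 h at 37°C. The reaction was stopped with PBS (pH 7.2) and spun 10 min at 1000 x g, and supernatant absorbance was read at 540 nm. Haemolysis was expressed relative to a drug-free blank and to water-induced total lysis. HC50 was obtained by probit regression.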

[3] = Selectivity index, ratio of CC50 for Swiss mouse peritoneal macrophages to IC50 for promastigotes of Leishmania amazonensis IFLA/BR/67/PH8; type: functional
In short: (§1)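 Promastigote values came from haemocytometer counts after 72 h at 25°C. Axenic amastigote values came from MTT readings after 24 h at 32°C, using amastigotes differentiated at pH 4.6. All 50% values were obtained by probit regression.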

[4] = Selectivity index, ratio of HC50 for human RBC to IC50 for promastigotes of Leishmania amazonensis IFLA/BR/67/PH8; in short: as §1
[5] = Selectivity index, ratio of CC50 for Swiss mouse peritoneal macrophages to EC50 for axenic amastigotes of Leishmania amazonensis IFLA/BR/67/PH8; in short: as §1
[6] = Selectivity index, ratio of HC50 for human RBC to IC50 for axenic amastigotes of Leishmania amazonensis IFLA/BR/67/PH8; in short: as §1
[7] = system: Leishmania amazonensis; assay: Antileishmanial activity against promastigotes of Leishmania amazonensis IFLA/BR/67/PH8 assessed as induction of early apoptosis using Annexin-V staining at IC50 after 4 hrs by flow cytometry (reference value: 8.3%); type: functional
[8] = system: Leishmania amazonensis; assay: Antileishmanial activity against promastigotes of Leishmania amazonensis IFLA/BR/67/PH8 assessed as induction of early apoptosis using Annexin-V staining at 2 times IC50 after 4 hrs by flow cytometry (reference value: 8.3%); type: functional
[9] = system: Leishmania amazonensis; assay: Antileishmanial activity against promastigotes of Leishmania amazonensis IFLA/BR/67/PH8 assessed as induction of early apoptosis using Annexin-V staining at 4 times IC50 after 4 hrs by flow cytometry (reference value: 8.3%); type: functional
[10] = system: Leishmania amazonensis; assay: Antileishmanial activity against promastigotes of Leishmania amazonensis IFLA/BR/67/PH8 assessed as induction of late apoptosis using Annexin-V/PI staining at IC50 after 4 hrs by flow cytometry (reference value: 12.05%); type: functional
[11] = system: Leishmania amazonensis; assay: Antileishmanial activity against promastigotes of Leishmania amazonensis IFLA/BR/67/PH8 assessed as induction of late apoptosis using Annexin-V/PI staining at 2 times IC50 after 4 hrs by flow cytometry (reference value: 12.05%); type: functional
[12] = system: Leishmania amazonensis; assay: Antileishmanial activity against promastigotes of Leishmania amazonensis IFLA/BR/67/PH8 assessed as induction of late apoptosis using Annexin-V/PI staining at 4 times IC50 after 4 hrs by flow cytometry (reference value: 12.05%); type: functional
[13] = system: Leishmania amazonensis; assay: Antileishmanial activity against promastigotes of Leishmania amazonensis IFLA/BR/67/PH8 assessed as induction of necrosis using Annexin-V-FITC/PI staining at 4 times IC50 after 4 hrs by flow cytometry (reference value: 2.6%); type: functional
[14] = system: Leishmania amazonensis; assay: Antileishmanial activity against promastigotes of Leishmania amazonensis IFLA/BR/67/PH8 assessed as induction of DNA fragmentation at 1 to 4 times IC50 after 24 hrs by agarose gel electrophoresis; type: functional, organism-based
In short: (§2)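 Genomic DNA was extracted with phenol/chloroform and run on agarose with GelRed (1:500) for 1 h at […]. Fragmentation was viewed under UV as a qualitative read-out.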

[15] = system: Leishmania amazonensis; assay: Antileishmanial activity against axenic amastigotes of Leishmania amazonensis IFLA/BR/67/PH8 infected in Swiss mouse peritoneal macrophages assessed as reduction of survival rate after 24 hrs by light microscopy analysis; type: functional, organism-based
In short: (§3)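 Peritoneal macrophages were plated on glass coverslips at 1 x 10^6 cells/mL in supplemented RPMI 1640 and allowed to adhere for 2 h at 34°C, 5% CO₂. They were infected for 3 h with stationary-phase promastigotes at 10 parasites per macrophage, washed with PBS, then exposed to compound for 24 or 72 h. Coverslips were fixed and Panoptic-stained, and 300 macrophages per coverslip were counted by light microscopy. EC50 was derived by probit regression.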

[16] = system: Leishmania amazonensis; assay: Antileishmanial activity against axenic amastigotes of Leishmania amazonensis IFLA/BR/67/PH8 infected in Swiss mouse peritoneal macrophages assessed as reduction of survival rate after 72 hrs by light microscopy analysis; type: functional, organism-based; in short: as §3
[17] = system: Peritoneal macrophage cell; assay: Immunomodulatory activity in Swiss mouse peritoneal macrophages infected with promastigotes form of Leishmania amazonensis IFLA/BR/67/PH8 assessed as increase of TNFalpha production at 6.25 to 25 uM after 72 hrs by sandwich ELISA; type: functional, cell-based
In short: (§4)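 Supernatants came from infected macrophages treated for 72 h at 37°C, 5% CO₂. TNF-α, IL-12 and IL-10 were measured by sandwich ELISA at 450 nm against murine recombinant cytokine standards. NO was estimated as nitrite by the Griess reaction at 540 nm against a sodium nitrite standard. LPS (10 mg/L) served as positive control. Three experiments were run in triplicate.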

[18] = system: Peritoneal macrophage cell; assay: Immunomodulatory activity in Swiss mouse peritoneal macrophages infected with promastigotes form of Leishmania amazonensis IFLA/BR/67/PH8 assessed as increase of IL-12 production at 6.25 to 25 uM after 72 hrs by sandwich ELISA; type: functional, cell-based; in short: as §4
[19] = system: Peritoneal macrophage cell; assay: Immunomodulatory activity in Swiss mouse peritoneal macrophages infected with promastigotes form of Leishmania amazonensis IFLA/BR/67/PH8 assessed as increase of nitric oxide production at 6.25 to 25 uM after 72 hrs by Griess assay; type: functional, cell-based; in short: as §4
[20] = system: Peritoneal macrophage cell; assay: Immunomodulatory activity in Swiss mouse peritoneal macrophages infected with promastigotes form of Leishmania amazonensis IFLA/BR/67/PH8 assessed as increase of IL-10 production at 6.25 to 25 uM after 72 hrs by sandwich ELISA; type: functional, cell-based; in short: as §4
[21] = system: Leishmania amazonensis; assay: Antileishmanial activity against promastigotes of Leishmania amazonensis IFLA/BR/67/PH8 assessed as induction of necrosis using Annexin-V-FITC/PI staining at IC50 after 4 hrs by flow cytometry (reference value: 2.6%); type: functional
[22] = system: Leishmania amazonensis; assay: Antileishmanial activity against promastigotes of Leishmania amazonensis IFLA/BR/67/PH8 assessed as induction of necrosis using Annexin-V-FITC/PI staining at 2 times IC50 after 4 hrs by flow cytometry (reference value: 2.6%); type: functional
[23] = system: Leishmania amazonensis; assay: Antileishmanial activity against promastigotes of Leishmania amazonensis IFLA/BR/67/PH8 assessed as viable cells using Annexin-V staining at IC50 after 4 hrs by flow cytometry (reference value: 77%); type: functional
[24] = system: Leishmania amazonensis; assay: Antileishmanial activity against promastigotes of Leishmania amazonensis IFLA/BR/67/PH8 assessed as viable cells using Annexin-V staining at 2 times IC50 after 4 hrs by flow cytometry (reference value: 77%); type: functional
[25] = system: Leishmania amazonensis; assay: Antileishmanial activity against promastigotes of Leishmania amazonensis IFLA/BR/67/PH8 assessed as viable cells using Annexin-V staining at 4 times IC50 after 4 hrs by flow cytometry (reference value: 77%); type: functional
[26] = system: Leishmania amazonensis; assay: Antileishmanial activity against axenic amastigotes of Leishmania amazonensis IFLA/BR/67/PH8 after 24 hrs by MTT assay; conditions: IFLA/BR/67/PH8, 24 h
[27] = system: Leishmania amazonensis; assay: Antileishmanial activity against promastigotes of Leishmania amazonensis IFLA/BR/67/PH8 after 72 hrs by Neubauer haemocytometer counting; conditions: IFLA/BR/67/PH8, 72 h
[28] = system: Leishmania amazonensis; assay: Antileishmanial activity against promastigotes of Leishmania amazonensis IFLA/BR/67/PH8 assessed as induction of DNA fragmentation at IC50 after 24 hrs by agarose gel electrophoresis; type: functional, organism-based; in short: as §2
[29] = system: Leishmania amazonensis; assay: Antileishmanial activity against axenic amastigotes of Leishmania amazonensis IFLA/BR/67/PH8 infected in Swiss mouse peritoneal macrophages assessed as reduction of survival rate at 300 mg/L after 72 hrs by light microscopy analysis; type: functional, organism-based; in short: as §3
[30] = system: Leishmania amazonensis; assay: Antileishmanial activity against axenic amastigotes of Leishmania amazonensis IFLA/BR/67/PH8 infected in Swiss mouse peritoneal macrophages assessed as reduction of survival rate at 50 to 300 mg/L after 24 hrs by light microscopy analysis; type: functional, organism-based; in short: as §3

Row | Compound | CC50 at 24 h [1] [µM] | HC50 at 1 h [2] [µM] | Ratio CC50/IC50 [3] | Selectivity Index [4] | Ratio CC50/EC50 [5] | Selectivity Index [6] | EC50 [26] [µM] | IC50 [27] [µM] | also measured
1 | N#Cc1c(/N=C/c2cc3ccccc3[nH]2)sc2c1CCCCC2 | 49.1 | 721 | 6.65 | 97.9 | 3.1 | 45.5 | 15.8 | 7.37 | Activity [7]: 4.07%; Activity [8]: 3.5%; Activity [9]: 4.06%; Activity [10]: 11.6%; Activity [11]: 15.6%; Activity [12]: 25.2%; Activity [13]: 54.9%; Activity [14]: Active; Activity [15]: Dose-dependent effect; Activity [16]: Dose-dependent effect; Activity [17]: inactive; Activity [18]: inactive; Activity [19]: inactive; Activity [20]: inactive; Activity [21]: 12.1%; Activity [22]: 31.6%; Activity [23]: 72.2%; Activity [24]: 19%; Activity [25]: 15.7%
2 | N#Cc1c(/N=C/c2cccs2)sc2c1CCC2 | 540 | > 800 | 3.87 | > 5.73 | 2.56 | > 3.79 | 211 | 139 | 
3 | N#Cc1c(/N=C/c2ccccc2)sc2c1CCCC2 | 141 | 682 | 2.29 | 11.1 | 1.13 | 5.4 | 124 | 61.5 | 
4 | N#Cc1c(/N=C/c2ccc3ncccc3c2)sc2c1CCC2 | 196 | 625 | 3.99 | 12.7 | 1.9 | 6 | 103 | 49.1 | 
5 | COc1ccc(Br)c(/C=N/c2sc3c(c2C#N)CCCC3)c1 | 211 | > 800 | 2.4 | > 9.1 | 1.26 | > 4.78 | 167 | 88 | 
6 | N#Cc1c(/N=C/c2cc3cc(Br)ccc3[nH]2)sc2c1CCCCC2 | 32 | > 800 | 8.77 | > 219 | 1.59 | > 39.8 | 20.1 | 3.65 | Activity [7]: 4.8%; Activity [8]: 5.6%; Activity [9]: 4.3%; Activity [10]: 9.06%; Activity [11]: 27.3%; Activity [12]: 27.1%; Activity [13]: 53.2%; Activity [14]: Active; Activity [15]: Dose-dependent effect; Activity [16]: Dose-dependent effect; Activity [17]: Active; Activity [18]: Active; Activity [20]: inactive; Activity [21]: 6.1%; Activity [22]: 22.7%; Activity [23]: 79.9%; Activity [24]: 44.3%; Activity [25]: 15.3%
7 | C[C@@H]1[C@H](O)[C@@H](C)/C=C/C=C/C=C/C=C/C=C/C=C/C=C/[C@H](O[C@@H]2O[C@H](C)[C@@H](O)[C@H](N)[C@@H]2O)C[C@@H]2O[C@](O)(C[C@@H](O)C[C@@H](O)[C@H](O)CC[C@@H](O)C[C@@H](O)CC(=O)O[C@H]1C)C[C@H](O)[C@H]2C(=O)O [AMPHOTERICIN B] | 0.18 | 11.6 | 1.05 | 68.2 | 0.78 | 50.4 | 0.23 | 0.17 | Activity [7]: 6%; Activity [8]: 10.4%; Activity [9]: 10.3%; Activity [10]: 23.8%; Activity [11]: 38.8%; Activity [12]: 42.2%; Activity [13]: 8.6%; Activity [28]: Active; EC50 ([16]; IFLA/BR/67/PH8, 72 h): 169 µg/mL (≈ 183 µM); Activity [21]: 2.8%; Activity [22]: 5.2%; Activity [23]: 67.2%; Activity [24]: 45.5%; Activity [25]: 38.8%
8 | Meglumine antimoniate |  |  | 0.04 | 0.016 | 1.01 | 0.42 |  |  | Activity [29]: Active; Activity [30]: inactive
9 | N#Cc1c(/N=C/c2ccc([N+](=O)[O-])cc2)sc2c1CCCC2 | 229 | > 800 | 1.22 | > 4.27 | 1.07 | > 3.76 | 213 | 187 | 
10 | N#Cc1c(/N=C/c2cccs2)sc2c1CCCCC2 | 722 | > 800 | 3.81 | > 4.22 | 3.75 | > 4.16 | 192 | 189 | 
11 | N#Cc1c(/N=C/c2ccc3ncccc3c2)sc2c1CCCCC2 | 438 | 716 | 2.66 | 4.35 | 3.31 | 5.41 | 132 | 165 | 
